Measured values collected from several papers.
Compare with care: the assays were run in different laboratories.
HTR2A: 5-hydroxytryptamine receptor 2A (HTR2A, Homo sapiens, UniProt P28223)
SIGMAR1: Sigma non-opioid intracellular receptor 1 (SIGMAR1, Homo sapiens, UniProt Q99720)
Oprm1: Mu-type opioid receptor (Oprm1, Mus musculus, UniProt P42866)

SMILES | target | effect on | method | setting | endpoint | value
COC(=O)/C=C/C(=O)N[C@@H]1CC[C@@]2(O)[C@H]3Cc4ccc(O)c5c4[C@@]2(CCN3CC2CC2)[C@H]1O5 | Kappa-type opioid receptor (OPRK1, Homo sapiens, UniProt P41145, E297K) | ligand displacement | radioligand | cell membranes | IC50 | 4.29 nM
N#Cc1ccccc1-c1cc(-c2ccccn2)cn(-c2ccccc2)c1=O | Glutamate receptor ionotropic, kainate 2 (Grik2, Rattus norvegicus, UniProt P42260) | ion current | patch clamp |  | IC50 | 58000 nM
NCCc1c[nH]c2cc(F)ccc12 | HTR2A | ligand displacement | radioligand |  | Ki | 606 nM
CN[C@@H](C)[C@@H](O)c1ccccc1 | SIGMAR1 | ligand displacement | radioligand |  | Ki | > 10000 nM
O=C(N[C@@H]1C=C[C@@]2(O)[C@H]3Cc4ccc(O)c5c4[C@@]2(CCN3CC2CC2)[C@H]1O5)c1c[nH]c2cnccc12 | Oprm1 | ligand displacement | radioligand |  | Ki | 0.56 nM
NCCc1c[nH]c2ccc(Cl)cc12 | HTR2A | ligand displacement | radioligand |  | Ki | 889 nM
O=C(N[C@H]1C=C[C@@]2(O)[C@H]3Cc4ccc(O)c5c4[C@@]2(CCN3CC2CC2)[C@H]1O5)c1n[nH]c2ccccc12 | Oprm1 | ligand displacement | radioligand |  | Ki | 0.33 nM
O=[N+]([O-])c1cn2c(n1)OC[C@@H](OCc1ccc(OC(F)(F)F)cc1)C2 | ddn (Mycobacterium tuberculosis, UniProt P9WP15) | binding | fluorescence |  | Kd | 13900 nM
O=C(N[C@@H]1C=C[C@@]2(O)[C@H]3Cc4ccc(O)c5c4[C@@]2(CCN3CC2CC2)[C@H]1O5)c1c[nH]c2cccnc12 | Oprm1 | ligand displacement | radioligand |  | Ki | 0.41 nM
CN1CC[C@@]23CCCC[C@@H]2[C@@H]1Cc1ccc(O)cc13 | SIGMAR1 | ligand displacement | radioligand |  | Ki | 2670 nM
